In brackets after ≈: the same amount, converted by molar mass. Activity calls are given as the source filed them. The rule behind the calls is not given here. Where a SMILES comes first, the peptide text is derived from it.
Legend:
[1] = tested on: Staphylococcus aureus; test: Antibacterial activity against Staphylococcus aureus KCTC 1621 assessed as growth inhibition at 50 ug/ml preincubated with trypsin for 1 hr followed by 18 to 20 hrs incubation in bacterial culture by broth microdilution method; format: functional, organism-based
Outline: (§1)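 Peptides are pretreated with trypsin, then residual antibacterial activity is measured by broth microdilution. Remaining intact peptide at each degradation time is followed separately by analytical RP-HPLC after trypsin treatment.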

[2] = tested on: Escherichia coli; test: Antibacterial activity against Escherichia coli KCTC 1682 assessed as growth inhibition at 50 ug/ml preincubated with trypsin for 1 hr followed by 18 to 20 hrs incubation in bacterial culture by broth microdilution method; format: functional, organism-based; outline: as §1
[3] = tested on: Staphylococcus aureus; test: Antibacterial activity against methicillin-resistant Staphylococcus aureus CCARM 3095 assessed as growth inhibition after 18 to 20 hrs by broth microdilution method; format: functional
[4] = tested on: Staphylococcus aureus; test: Antibacterial activity against methicillin-resistant Staphylococcus aureus CCARM 3090 assessed as growth inhibition after 18 to 20 hrs by broth microdilution method; format: functional
[5] = Hemolytic activity in human RBC after 1 hr; format: ADME, cell-based; conditions: erythrocyte
Outline: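 Human erythrocytes are exposed to peptide, and HC10 is taken as the peptide concentration producing 10% hemolysis. If no hemolysis is detected at the top concentration tested, twice that maximum is used for the therapeutic index.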

[6] = tested on: Staphylococcus aureus; test: Antibacterial activity against methicillin-resistant Staphylococcus aureus CCARM 3089 assessed as growth inhibition after 18 to 20 hrs by broth microdilution method; format: functional
[7] = tested on: Staphylococcus aureus; test: Antibacterial activity against Staphylococcus aureus KCTC 1621 assessed as growth inhibition after 18 to 20 hrs by broth microdilution method; format: functional
Outline: (§2)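 MIC by broth microdilution against a four-strain panel: E. coli and P. aeruginosa (Gram-negative), S. epidermidis and S. aureus (Gram-positive). Values are given in mass and molar units. Where no activity occurs at the top concentration, twice that maximum is used in the geometric-mean MIC calculation.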

[8] = tested on: Staphylococcus epidermidis; test: Antibacterial activity against Staphylococcus epidermidis KCTC 1917 assessed as growth inhibition after 18 to 20 hrs by broth microdilution method; format: functional; outline: as §2
[9] = tested on: Pseudomonas aeruginosa; test: Antibacterial activity against Pseudomonas aeruginosa KCTC 1637 assessed as growth inhibition after 18 to 20 hrs by broth microdilution method; format: functional; outline: as §2
[10] = tested on: Escherichia coli; test: Antibacterial activity against Escherichia coli KCTC 1682 assessed as growth inhibition after 18 to 20 hrs by broth microdilution method; format: functional; outline: as §2
[11] = tested on: Staphylococcus aureus; test: Antibacterial activity against Staphylococcus aureus KCTC 1621 assessed as obvious disruption of cellular structure at 10 X MIC after 1 hr by transmission electron microscopic analysis; format: functional, organism-based
Outline: (§3)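 Peptide-treated E. coli and S. aureus are negatively stained and examined by transmission electron microscopy for cell rupture and release of internal material. Comparisons are made with untreated cells, with LL-37 as a positive lysis control.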

[12] = tested on: Escherichia coli; test: Antibacterial activity against Escherichia coli KCTC 1682 assessed as obvious disruption of cellular structure at 10 X MIC after 1 hr by transmission electron microscopic analysis; format: functional, organism-based; outline: as §3

Row | Molecule | growth inhibition (GI) [1] | growth inhibition (GI) [2] | MIC [3] [µM] | MIC [4] [µM] | HC10 [5] [µM] | MIC [6] [µM] | MIC [7] [µM] | MIC [8] [µM] | MIC [9] [µM] | MIC [10] [µM] | Activity [11] | Activity [12]
1 | N=C(N)NCCC[C@H](NC(=O)[C@@H](N)Cc1c[n+](CCCC2CCCCC2)cn1CCCC1CCCCC1)C(N)=O | Active | Active | 14.3 | 28.6 | > 457.6 | 14.3 | 14.3 | 14.3 | 57.2 | > 114 |  | 
2 | CC[C@H](C)[C@H](NC(=O)CN)C(=O)NCC(=O)N[C@@H](C)C(=O)N[C@H](C(=O)N[C@@H](CC(C)C)C(=O)N[C@@H](CCCCN)C(=O)N[C@H](C(=O)N[C@@H](CC(C)C)C(=O)N[C@H](C(=O)N[C@H](C(=O)NCC(=O)N[C@@H](CC(C)C)C(=O)N1CCC[C@H]1C(=O)N[C@@H](C)C(=O)N[C@@H](CC(C)C)C(=O)N[C@H](C(=O)N[C@@H](CO)C(=O)N[C@@H](Cc1c[nH]c2ccccc12)C(=O)N[C@H](C(=O)N[C@@H](CCCCN)C(=O)N[C@@H](CCCNC(=N)N)C(=O)N[C@@H](CCCCN)C(=O)N[C@@H](CCCNC(=N)N)C(=O)N[C@@H](CCC(N)=O)C(=O)N[C@@H](CCC(N)=O)C(N)=O)[C@@H](C)CC)[C@@H](C)CC)[C@@H](C)O)[C@@H](C)O)C(C)C)C(C)C | inactive | inactive |  |  |  |  |  |  |  |  |  | 
3 | N=C(N)NCCC[C@H](NC(=O)[C@H](Cc1c[n+](CCCC2CCCCC2)cn1CCCC1CCCCC1)NC(=O)[C@@H](N)CCCNC(=N)N)C(N)=O | Active | Active | 5.2 | 5.2 | > 357.8 | 5.2 | 5.6 | 5.6 | 11.2 | 5.6 | Active | Active
4 | H-WRWRWR-NH2 [listing 1 of 2 here] |  |  |  |  | > 245.2 |  |  |  |  |  |  | 
5 | N=C(N)NCCC[C@H](NC(=O)[C@H](CCCNC(=N)N)NC(=O)[C@@H](N)Cc1c[n+](CCCC2CCCCC2)cn1CCCC1CCCCC1)C(N)=O | Active | Active | 5.6 | 5.6 | > 357.7 | 5.6 | 2.8 | 2.8 | 11.2 | 5.6 | Active | Active
6 | N=C(N)NCCC[C@H](NC(=O)[C@H](Cc1c[nH]c2ccccc12)NC(=O)[C@H](CCCNC(=N)N)NC(=O)[C@@H](N)Cc1c[nH]c2ccccc12)C(N)=O (H-WRWR-NH2) |  |  |  |  | > 364.5 |  |  |  |  |  |  | 
7 | N=C(N)NCCC[C@H](NC(=O)[C@H](Cc1cncn1CCCC1CCCCC1)NC(=O)[C@@H](N)CCCNC(=N)N)C(N)=O | inactive | inactive | 54.1 (≈ 32 µg/mL) | > 54.1 | > 432.9 | 54.1 (≈ 32 µg/mL) | 13.5 (≈ 7.98 µg/mL) | 13.5 (≈ 7.98 µg/mL) | 108 (≈ 63.9 µg/mL) | 108 (≈ 63.9 µg/mL) |  | 
8 | NC(=O)[C@H](CCCN=C(N)N)NC(=O)[C@H](Cc1c[nH]c2ccccc12)NC(=O)[C@@H](N)CCCN=C(N)N (H-Arg-Trp-Arg-NH2) |  |  |  |  | > 495.8 |  | > 124 | > 124 | > 124 | > 124 |  | 
9 | H-WRWRWR-NH2 [listing 2 of 2 here] |  |  |  |  |  |  | 7.7 | 7.7 | 15.3 | 3.8 |  | 
10 | N=C(N)NCCC[C@H](NC(=O)[C@@H](N)CCCNC(=N)N)C(=O)N[C@@H](Cc1c[n+](CCCC2CCCCC2)cn1CCCC1CCCCC1)C(N)=O | Active | Active | 5.6 | 11.2 | > 358 | 5.6 | 5.6 | 5.6 | 11.2 | 5.6 |  | 
11 | NC(=O)[C@H](CCCN=C(N)N)NC(=O)[C@H](Cc1c[nH]c2ccccc12)NC(=O)[C@H](CCCN=C(N)N)NC(=O)[C@@H](N)Cc1c[nH]c2ccccc12 (H-WRWR-NH2) |  |  |  |  |  |  | 45.6 (≈ 32 µg/mL) | 11.4 (≈ 8 µg/mL) | 45.6 (≈ 32 µg/mL) | 45.6 (≈ 32 µg/mL) |  | 
12 | CC[C@H](C)[C@H](NC(=O)[C@H](CCCCN)NC(=O)[C@H](CCC(=O)O)NC(=O)[C@H](CCCCN)NC(=O)[C@H](CO)NC(=O)[C@H](CCCCN)NC(=O)[C@H](CCCNC(=N)N)NC(=O)[C@H](Cc1ccccc1)NC(=O)[C@H](Cc1ccccc1)NC(=O)[C@H](CC(=O)O)NC(=O)CNC(=O)[C@H](CC(C)C)NC(=O)[C@@H](N)CC(C)C)C(=O)NCC(=O)N[C@@H](CCCCN)C(=O)N[C@@H](CCC(=O)O)C(=O)N[C@@H](Cc1ccccc1)C(=O)N[C@@H](CCCCN)C(=O)N[C@@H](CCCNC(=N)N)C(=O)N[C@H](C(=O)N[C@H](C(=O)N[C@@H](CCC(N)=O)C(=O)N[C@@H](CCCNC(=N)N)C(=O)N[C@H](C(=O)N[C@@H](CCCCN)C(=O)N[C@@H](CC(=O)O)C(=O)N[C@@H](Cc1ccccc1)C(=O)N[C@@H](CC(C)C)C(=O)N[C@@H](CCCNC(=N)N)C(=O)N[C@@H](CC(N)=O)C(=O)N[C@@H](CC(C)C)C(=O)N[C@H](C(=O)N1CCC[C@H]1C(=O)N[C@@H](CCCNC(=N)N)C(=O)N[C@H](C(=O)N[C@@H](CCC(=O)O)C(=O)N[C@@H](CO)C(=O)O)[C@@H](C)O)C(C)C)[C@@H](C)CC)C(C)C)[C@@H](C)CC [CATHELICIDIN] |  |  | > 7.1 | > 7.1 | 36.7 | > 7.1 | 3.6 (≈ 16.2 µg/mL) | 14.2 (≈ 63.8 µg/mL) | 7.1 (≈ 31.9 µg/mL) | 7.1 (≈ 31.9 µg/mL) | Active | Active

Source: ChEMBL document CHEMBL2406980, “Non hemolytic short peptidomimetics as a new class of potent and broad-spectrum antimicrobial agents” (Bioorg Med Chem Lett, 2013)
